Measurements from paper PMC9978883 (Molecular Cancer Therapeutics, 2023).

Legend:
[1] = test system: VCaP; assay: Cell proliferation; format: cell-based, human; settings: for IC50: Homo sapiens, VCaP, 72 h, read-out: Growth inhibitory IC50, VCaP
[2] = test system: DU145; assay: Cell proliferation; format: cell-based; settings: Homo sapiens, DU-145, 72 h, read-out: Growth inhibitory IC50, DU145
[3] = test system: PC3; assay: Cell proliferation; format: cell-based; settings: Homo sapiens, PC-3, 72 h, read-out: Growth inhibitory IC50, PC3
[4] = test system: WPMY; assay: Cell proliferation; format: cell-based; settings: Homo sapiens, 72 h, read-out: Growth inhibitory IC50, WPMY
[5] = test system: LNCaP; assay: Cell proliferation; format: cell-based; settings: Homo sapiens, 72 h, read-out: Growth inhibitory IC50, LNCaP
[6] = test system: VCaP cells; assay: Cell necrosis and apoptosis, PI/Hoechst 33342 flow cytometry; format: cell-based, human
[7] = test system: γ-H2A.X; assay: γ-H2A.X Western blotting in VCaP cells; format: cell-based, human
[8] = biological target: T1, interaction between ERG and PARP1 (Homo sapiens, UniProt P11308); format: cell-based; settings: 0.5 or 1 μmol/L, 2 hours, DU145-ERG
T1 sequence (P11308 1-479): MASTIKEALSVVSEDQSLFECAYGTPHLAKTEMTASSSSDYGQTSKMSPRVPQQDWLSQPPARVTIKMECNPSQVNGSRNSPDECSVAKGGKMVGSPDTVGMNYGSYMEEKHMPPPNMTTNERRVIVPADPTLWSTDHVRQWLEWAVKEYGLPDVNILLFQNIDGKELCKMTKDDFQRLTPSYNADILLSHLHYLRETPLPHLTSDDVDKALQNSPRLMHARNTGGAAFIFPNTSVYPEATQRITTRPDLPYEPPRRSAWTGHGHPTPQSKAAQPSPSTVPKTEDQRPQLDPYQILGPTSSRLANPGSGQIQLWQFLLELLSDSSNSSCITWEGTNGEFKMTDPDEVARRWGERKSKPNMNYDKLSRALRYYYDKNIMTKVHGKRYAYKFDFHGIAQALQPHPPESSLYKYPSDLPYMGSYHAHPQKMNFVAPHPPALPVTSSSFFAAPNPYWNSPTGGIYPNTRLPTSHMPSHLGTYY

[9] = test system: AIF; assay: AIF Western blot in VCaP cells; format: cell-based, human
[10] = biological target: T2, ERG (Homo sapiens, UniProt P11308); assay: Surface plasmon resonance, ERG; format: binding; settings: SPR
T2 sequence (P11308 1-479): T1 sequence (P11308 1-479)

[11] = test system: cleaved PARP1; assay: Western blotting for cleaved PARP1 in VCaP cells; format: cell-based, human
[12] = biological target: T3, ALDH1 (Homo sapiens, UniProt P00352); assay: Surface plasmon resonance, ALDH1; format: binding
T3 sequence (P00352 1-501): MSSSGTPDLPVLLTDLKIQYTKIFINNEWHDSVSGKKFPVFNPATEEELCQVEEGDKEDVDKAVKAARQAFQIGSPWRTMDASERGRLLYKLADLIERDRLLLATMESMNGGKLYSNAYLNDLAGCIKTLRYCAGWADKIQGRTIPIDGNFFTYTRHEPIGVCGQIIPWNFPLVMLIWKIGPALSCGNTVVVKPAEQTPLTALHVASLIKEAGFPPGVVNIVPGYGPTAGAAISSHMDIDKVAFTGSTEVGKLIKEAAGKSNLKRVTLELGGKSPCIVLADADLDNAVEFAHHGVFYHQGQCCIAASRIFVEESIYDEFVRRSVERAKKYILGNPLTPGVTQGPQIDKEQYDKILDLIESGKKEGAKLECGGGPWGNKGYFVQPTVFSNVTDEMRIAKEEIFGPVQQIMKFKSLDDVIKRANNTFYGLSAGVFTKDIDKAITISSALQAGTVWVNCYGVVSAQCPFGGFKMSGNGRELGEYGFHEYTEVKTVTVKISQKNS

[13] = test system: DU145 vector; assay: Cell proliferation on DU145 vector control cells; format: cell-based; settings: Homo sapiens, DU-145, read-out: IC50, DU145 vector
[14] = test system: AIF mRNA; assay: RT-qPCR for AIF mRNA on VCaP cells; format: cell-based, human; settings: 2 or 5 μmol/L, 12 or 24 hours
[15] = test system: DU145-ERG
[16] = test system: VCaP xenograft tumors; assay: VCaP xenograft in male SCID mice; format: in vivo
Procedure, shortened: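 Male SCID mice were implanted subcutaneously on the left abdomen with 4 × 10^6 VCaP cells. At about 100 mm3, mice were randomised, six per group. Dosing was 75 mg/kg i.p. once daily or 37.5 mg/kg by gavage twice daily; controls got solvent i.p. Plasma ALT and AST were measured by kit every 7 days. Endpoint was tumour volume >2 cm3. Data are mean ± SD, Dunnett test versus control.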

[17] = test system: VCaP cells; assay: Cell-cycle determination by flow cytometry; format: cell-based, human; settings: 5, 10, or 20 μmol/L, 24 hours
[18] = biological target: STAT3 (Homo sapiens, UniProt P40763); assay: Surface plasmon resonance, STAT3; format: binding
STAT3, sequence (P40763 whole entry): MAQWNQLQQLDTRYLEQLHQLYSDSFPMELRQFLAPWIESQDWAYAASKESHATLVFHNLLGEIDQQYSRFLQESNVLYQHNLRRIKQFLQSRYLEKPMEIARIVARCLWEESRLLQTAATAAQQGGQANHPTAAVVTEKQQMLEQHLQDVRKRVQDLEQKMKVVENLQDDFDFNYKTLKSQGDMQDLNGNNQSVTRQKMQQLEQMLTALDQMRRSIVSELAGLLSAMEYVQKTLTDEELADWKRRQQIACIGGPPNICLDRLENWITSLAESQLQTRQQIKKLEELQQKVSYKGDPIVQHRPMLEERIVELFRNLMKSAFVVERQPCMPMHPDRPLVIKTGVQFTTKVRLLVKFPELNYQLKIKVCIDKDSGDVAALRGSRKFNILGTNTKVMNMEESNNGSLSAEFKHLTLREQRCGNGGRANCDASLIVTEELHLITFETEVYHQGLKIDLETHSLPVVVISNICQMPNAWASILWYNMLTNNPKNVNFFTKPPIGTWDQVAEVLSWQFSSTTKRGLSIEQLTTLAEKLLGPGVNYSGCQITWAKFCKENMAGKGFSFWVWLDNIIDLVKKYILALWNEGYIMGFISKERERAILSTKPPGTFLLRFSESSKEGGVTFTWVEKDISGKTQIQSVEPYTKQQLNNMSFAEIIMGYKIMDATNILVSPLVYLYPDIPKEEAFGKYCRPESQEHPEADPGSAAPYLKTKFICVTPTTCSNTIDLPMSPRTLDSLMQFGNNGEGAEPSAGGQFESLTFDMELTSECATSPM

[19] = NFZ-treated groups, every 7 days

Compound: CCN(CC)C(=S)SSC(=S)N(CC)CC [Disulfiram]
- IC50 [1]: > 30 µM
- IC50 [2]: 22.6 ± 2.93 µM
- IC50 [3]: 27 ± 2 µM
- IC50 [4]: 23.3 ± 0.49 µM
- IC50 [5]: 33 ± 3.11 µM

Compound: O=C(N/N=C/c1ccc([N+](=O)[O-])o1)c1ccc(O)cc1 [NFZ, Nifuroxazide]
- Dead cells along the PI axis (Q1 and Q2) ([6]; 5, 10, or 20 μmol/L, VCaP): significantly higher than that in the DMSO group
- γ-H2A.X expression ([7]; 2 or 5 μmol/L, different times, VCaP): increased
- Amount of PARP1 bound to ERG [8]: reduced the amount of PARP1 bound to ERG
- IC50 [1]: 2.65 ± 0.08 µM
- AIF protein ([9]; 2 or 5 μmol/L, within 30 minutes, VCaP): rapidly released AIF
- Binding pattern with ERG [10]: fast binding and fast dissociation
- PARP1 cleavage ([11]; 2 or 5 μmol/L, VCaP): increased PARP1 cleavage
- Kd [12]: 22.2 µM
- Binding pattern with ALDH1 ([12]; SPR): fast binding/fast dissociation
- IC50 [13]: 7.68 ± 0.211 µM
- AIF mRNA expression [14]: increased the expression of AIF
- Reduction of NFZ inhibition on DU145-ERG by addition of olaparib ([15]; 10 μmol/L OLP): at least 10 fold
- Difference in IC50 between DU145-ERG and DU145 vector ([15]; p < 0.0001): at least sevenfold
- IC50 [2]: 5.12 ± 0.63 µM
- Plasma ALT [16, 19]: fluctuated within a normal range
- Plasma AST [16, 19]: fluctuated within a normal range
- Weight loss of mice ([16]; NFZ-treated versus vehicle): significantly less than that of mice treated with vehicle
- Toxicity by observation ([16]; gavage or i.p.): did not show obvious toxicity
- Proportion of cells in the G1–G0 phase [17]: increased with the increasing NFZ concentrations
- IC50 [3]: 3.62 ± 0.51 µM
- IC50 [4]: 4.53 ± 0.12 µM
- IC50 [5]: 13.4 ± 2.66 µM
- Kd [18]: 22.8 µM
- Binding pattern with STAT3 ([18]; SPR): fast binding/fast dissociation

Compound: CC(=O)c1cc2c(o1)C(=O)c1ccccc1C2=O [Napabucasin]
- IC50 [1]: 0.23 ± 0.05 µM
- IC50 [2]: 0.16 ± 0.05 µM
- IC50 [3]: 0.29 ± 0.07 µM
- IC50 [4]: 0.25 ± 0.01 µM
- IC50 [5]: 0.23 ± 0.08 µM

Compound: CSCC1CN(/N=C/c2ccc([N+](=O)[O-])o2)C(=O)O1 (stereo not shown) [Nifuratel]
- IC50 [1]: 13.9 ± 1.12 µM
- IC50 [2]: 27.7 ± 1.11 µM
- IC50 [3]: 3.87 ± 0.35 µM
- IC50 [4]: 26.6 ± 0.13 µM
- IC50 [5]: > 30 µM

Compound: O=C(N/N=C/c1ccc([N+](=O)[O-])o1)c1cc([N+](=O)[O-])cc([N+](=O)[O-])c1O [Nifursol]
- IC50 [1]: > 30 µM
- IC50 [2]: > 30 µM
- IC50 [3]: > 30 µM
- IC50 [4]: > 30 µM
- IC50 [5]: > 30 µM

Compound: CC1CS(=O)(=O)CCN1/N=C/c1ccc([N+](=O)[O-])o1 (stereo not shown) [Nifurtimox]
- IC50 [1]: > 30 µM
- IC50 [2]: > 30 µM
- IC50 [3]: > 30 µM
- IC50 [4]: > 30 µM
- IC50 [5]: > 30 µM

Compound: O=C(c1cc(Cc2n[nH]c(=O)c3ccccc23)ccc1F)N1CCN(C(=O)C2CC2)CC1 [Olaparib, olaparib]
- Effect of olaparib on NFZ-induced necrotic cells (Q1 and Q2) ([6]; olaparib and NFZ combination group versus NFZ): reduced the number of necrotic cells
- Effect of olaparib on NFZ-induced γ-H2A.X ([7]; 10 μmol/L OLP with NFZ): counteracted this effect of NFZ
- Effect of olaparib on NFZ-mediated growth inhibition ([1]; 5 μmol/L NFZ with 20 μmol/L olaparib): completely abrogated the inhibitory effects of NFZ
- Effect of olaparib on NFZ-mediated growth inhibition ([1]; 5 μmol/L NFZ with 0.5, 1.0, or 20 μmol/L OLP): blocked NFZ-mediated growth inhibition
- Effect of olaparib on NFZ-induced AIF release ([9]; 10 μmol/L olaparib with NFZ): reduced
- Effect of olaparib on NFZ-induced PARP1 cleavage ([11]; 10 μmol/L OLP with NFZ): not altered
